Series [1] deals with Staphylococcus aureus. In words: Antibacterial activity against methicillin-resistant Staphylococcus aureus ATCC 43300 assessed as growth inhibition at 20 ug after 24 hrs by agar-diffusion assay in presence of iPrSSiPr. It is filed as functional, organism-based. The procedure, abridged: (§1)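 Kirby-Bauer well diffusion on an MRSA lawn (0.5 McFarland suspension swabbed onto tryptic soy agar). Four test agents sat in wells equidistant from a centre well holding 1 mg of additive in DMSO; a DMSO-only centre well served as vehicle control. After overnight incubation at 37 °C, the inhibition zones were examined for size or shape change.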

In series [2] the test system is Staphylococcus aureus. In words: Antibacterial activity against methicillin-resistant Staphylococcus aureus ATCC 43300 assessed as growth inhibition at 20 ug after 24 hrs by agar-diffusion assay in presence of valine. The format is functional, organism-based. The procedure, abridged: as §1
For series [3], the system named is Staphylococcus aureus. In words: Antibacterial activity against methicillin-resistant Staphylococcus aureus ATCC 43300 assessed as growth inhibition at 20 ug after 24 hrs by agar-diffusion assay in presence of lysine. The format is functional, organism-based. The procedure, abridged:
as §1

For series [4], the system named is Staphylococcus aureus. In words: Antibacterial activity against methicillin-resistant Staphylococcus aureus ATCC 43300 assessed as growth inhibition at 20 ug after 24 hrs by agar-diffusion assay in presence of glycine. It is filed as functional, organism-based. The procedure, abridged:
as §1

Series [5] has as its system Staphylococcus aureus. In words: Antibacterial activity against methicillin-resistant Staphylococcus aureus ATCC 43300 assessed as growth inhibition at 20 ug after 24 hrs by agar-diffusion assay in presence of CoA. The format is functional, organism-based. The procedure, abridged:
as §1

Series [6] has as its system Staphylococcus aureus. In words: Antibacterial activity against methicillin-resistant Staphylococcus aureus ATCC 43300 assessed as growth inhibition at 20 ug after 24 hrs by agar-diffusion assay in presence of cystine. The format is functional, organism-based.
For series [7], the system named is Staphylococcus aureus. In words: Antibacterial activity against methicillin-resistant Staphylococcus aureus ATCC 43300 assessed as growth inhibition at 20 ug after 24 hrs by agar-diffusion assay in presence of PPh3. The format is functional, organism-based. The essentials:
as §1

In series [8] the test system is Staphylococcus aureus. In words: Antibacterial activity against methicillin-resistant Staphylococcus aureus ATCC 43300 assessed as growth inhibition at 20 ug after 24 hrs by agar-diffusion assay in presence of GSH. The format is functional, organism-based. The procedure, abridged:
as §1

For series [9], the system named is Staphylococcus aureus. In words: Antibacterial activity against methicillin-susceptible Staphylococcus aureus ATCC 25923 assessed as reduction in bacterial counts at 4 ug/mL after overnight incubation […] (reference value: 7.60 x 10^8 cfu/mL). The format is functional. The procedure, abridged:
(§2)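 Viability count assay against S. aureus ATCC 25923. All tubes started at 10⁵ cfu/mL, and viable bacteria were counted before and after incubation with disulfide at the line's concentration. Tubes without disulfide served as the growth reference. Performed in triplicate.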

A further series concerns Candida albicans. In words: Antifungal activity against Candida albicans assessed as reduction in viability by trypan blue staining. The format is functional. The procedure, abridged:
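C. albicans was exposed in YNB to a 1, 0.5, 0.25 and 0.125 series, following the NCCLS fungal protocol. Non-viable cells were stained with trypan blue and counted in a cell-counting chamber under a microscope at 40X. Controls were untreated cells in YNB and cells heat-killed in PBS (boiled 5 min).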

The nature of series [10]: Cytotoxicity against bovine primary aortic endothelial cells at 20 ug/mL after 48 hrs by MTT assay. It is filed as cell-based, Bos taurus. To be noted: cattle, endothelial cell. The essentials:
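Primary bovine aortic endothelial cells were kept in EBM-2 with 10% FBS and penicillin/streptomycin at 37 °C under 5% CO₂. Cells were trypsinized, counted and plated in 96-well dishes, then treated for 48 h. MTT was added and formazan dissolved in DMSO; absorbance was read at 540 nm with 660 nm background. Viability is expressed as percent of untreated control.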

The subject of series [11] is Staphylococcus aureus. In words: Antibacterial activity against methicillin-resistant Staphylococcus aureus ATCC 43300 assessed as growth inhibition at 1 mg after 24 hrs by agar-diffusion assay. The format is functional, organism-based. The essentials:
as §1

In series [12] the test system is Staphylococcus aureus. In words: Antibacterial activity against methicillin-resistant Staphylococcus aureus ATCC 43300 assessed as growth inhibition at 50 ug after 24 hrs by agar-diffusion assay in presence of cystine. The format is functional, organism-based.
The subject of series [13] is Staphylococcus aureus. In words: Antibacterial activity against methicillin-susceptible Staphylococcus aureus ATCC 25923 […] by agar dilution method. It is filed as functional.
For a further series, the system named is Bartonella sp. In words: Antibacterial activity against Bartonella ssp. […] by agar dilution method. The format is functional.
Series [14] relates to Staphylococcus aureus. In words: Antibacterial activity against methicillin-resistant Staphylococcus aureus ATCC 43300 […] by agar dilution method. It is filed as functional.
Series [15] relates to Staphylococcus aureus. In words: Antibacterial activity against methicillin-resistant Staphylococcus aureus ATCC 43300 assessed as growth inhibition at 50 ug after 24 hrs by agar-diffusion assay in presence of lysine. The format is functional, organism-based. The essentials:
as §1

Series [16] concerns Staphylococcus aureus. In words: Antibacterial activity against methicillin-resistant Staphylococcus aureus ATCC 43300 assessed as reduction in bacterial counts at 4 ug/mL after overnight incubation by […] (reference value: 4.02 x 10^8 cfu/mL). It is filed as functional.
Series [17] concerns Staphylococcus aureus. In words: Antibacterial activity against methicillin-resistant Staphylococcus aureus ATCC 43300 assessed as growth inhibition at 50 ug after 24 hrs by agar-diffusion assay in presence of PPh3. The format is functional, organism-based. The essentials: as §1
In series [18] the test system is Staphylococcus aureus. In words: Antibacterial activity against methicillin-resistant Staphylococcus aureus ATCC 43300 assessed as growth inhibition at 50 ug after 24 hrs by agar-diffusion assay in presence of valine. The format is functional, organism-based. The essentials: as §1
A short description of series [19]: Antibacterial activity against Francisella tularensis subspecies holarctica LVS after 48 hrs by broth dilution method. It is filed as functional, Francisella tularensis subsp. holarctica LVS.
Series [20] has as its system Staphylococcus aureus. In words: Antibacterial activity against methicillin-resistant Staphylococcus aureus ATCC 43300 assessed as growth inhibition at 50 ug after 24 hrs by agar-diffusion assay in presence of glycine. The format is functional, organism-based. The procedure, abridged:
as §1

In series [21] the test system is Staphylococcus aureus. In words: Membrane disrupting activity in methicillin-resistant Staphylococcus aureus ATCC 43300 by scanning electron microscopy. It is filed as functional, organism-based. The procedure, abridged:
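Scanning electron microscopy of MRSA cells before and after disulfide treatment during Kirby-Bauer agar diffusion experiments, assessing external cell morphology and cell-wall integrity.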

Series [22] has as its system Staphylococcus aureus. In words: Antibacterial activity against methicillin-resistant Staphylococcus aureus ATCC 43300 assessed as growth inhibition at 50 ug after 24 hrs by agar-diffusion assay in presence of GSH. It is filed as functional, organism-based. The essentials:
as §1

The subject of series [23] is Staphylococcus aureus. In words: Antibacterial activity against methicillin-susceptible Staphylococcus aureus ATCC 25923 assessed as reduction in bacterial counts at 2 ug/mL after overnight incubation […] (reference value: 7.60 x 10^8 cfu/mL). The format is functional. The essentials:
as §2

A further series deals with Escherichia coli. In words: Antibacterial activity against Escherichia coli K-12 […] by agar dilution method. The format is functional, organism-based.
For series [24], the system named is Staphylococcus aureus. In words: Antibacterial activity against methicillin-resistant Staphylococcus aureus ATCC 43300 assessed as growth inhibition at 50 ug after 24 hrs by agar-diffusion assay in presence of CoA. It is filed as functional, organism-based. The procedure, abridged:
as §1

The subject of series [25] is Staphylococcus aureus. In words: Antibacterial activity against methicillin-resistant Staphylococcus aureus ATCC 43300 assessed as growth inhibition at 50 ug after 24 hrs by agar-diffusion assay in presence of iPrSSiPr. It is filed as functional, organism-based. The procedure, abridged: as §1
Series [26] relates to Staphylococcus aureus. In words: Antibacterial activity against methicillin-resistant Staphylococcus aureus ATCC 43300 assessed as reduction in bacterial counts at 2 ug/mL after overnight incubation by […] (reference value: 4.02 x 10^8 cfu/mL). It is filed as functional.

Values after ≈ are worked out from the molar mass of the structure shown. Active and inactive are the calls of the source. No cut-off for these calls is given here.

Results on two compounds are retold here after ChEMBL document CHEMBL2029337, “Synthesis and antimicrobial activities of structurally novel S,S'-bis(heterosubstituted) disulfides” (Bioorg Med Chem Lett, 2012).

Regarding `C=CC(=O)O[C@H]1C(=O)N(SC)[C@H]1c1ccccc1Cl`, the “growth inhibition (GI)” value with Staphylococcus aureus [1], in the series with Staphylococcus aureus [2], with Staphylococcus aureus [3], with Staphylococcus aureus [4] and in the series with Staphylococcus aureus [7] was “Active” throughout. The “growth inhibition (GI)” value in the series with Staphylococcus aureus [5], in the series on Staphylococcus aureus [6] and in the series with Staphylococcus aureus [8] was “inactive” throughout.

Turning to `CC(C)OSSOC(C)C`, the Activity with Staphylococcus aureus [9] is given as 2.04 ×10³ CFU/ml; in series [10], “Non-toxic”; with Staphylococcus aureus [16], 2.88 ×10³ CFU/ml; in the series with Staphylococcus aureus [23], 3.86 ×10⁴ CFU/ml; in the series on Staphylococcus aureus [26], over 1.2 ×10⁶ CFU/ml. In addition, the MIC in the series on Candida albicans amounted to 0.5 µg/mL (≈ 2.74 µM); in the series with Staphylococcus aureus [13], 1 µg/mL (≈ 5.49 µM); with Staphylococcus aureus [14], 0.5 µg/mL (≈ 2.74 µM); in [19], 4 µg/mL (≈ 21.9 µM). For the same compound, the “growth inhibition (GI)” value with Staphylococcus aureus [11], in the series with Staphylococcus aureus [15], in the series on Staphylococcus aureus [17], in the series on Staphylococcus aureus [18], with Staphylococcus aureus [20] and with Staphylococcus aureus [25] was “Active” in each case. In addition, the “growth inhibition (GI)” value in the series with Staphylococcus aureus [12], in the series with Staphylococcus aureus [22] and with Staphylococcus aureus [24] was “inactive” throughout. The result in the series with Bartonella sp., in the series with Staphylococcus aureus [21] and in the series with Escherichia coli was inactive.
